Test results reported in ChEMBL document CHEMBL1154604, “Novel hybrids from lamellarin D and combretastatin A 4 as cytotoxic agents” (Eur J Med Chem, 2010).

What was measured:
Format in all cases: functional, cell-based
SGC-7901 = test: Antiproliferative activity against human SGC7901 cells after 48 hrs by MTT assay; conditions: SGC-7901, 48 h
Outline: (§1)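 Exponentially growing cells seeded in 96-well plates, left 24 h, then exposed to compounds at given concentrations for 48 h. MTT at 2.5 mg ml^-1 added for 4 h; formazan dissolved in 10% SDS in 0.1 N HCl, absorbance at 570 nm. Viability compared with blank; IC50 (50% inhibition of viability) calculated by Bliss method.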

SMMC-7721 = test: Antiproliferative activity against human SMMC7721 cells after 48 hrs by MTT assay; conditions: SMMC-7721, 48 h; outline: as §1
A549 = test: Antiproliferative activity against human A549 cells after 48 hrs by MTT assay; conditions: A549, 48 h; outline: as §1
K562 = test: Antiproliferative activity against human K562 cells after 48 hrs by MTT assay; conditions: K562, 48 h; outline: as §1
HCT-116 = test: Antiproliferative activity against human HCT116 cells after 48 hrs by MTT assay; conditions: HCT-116, 48 h; outline: as §1

IC50 (SGC-7901)	IC50 (SMMC-7721)	IC50 (A549)	IC50 (K562)	IC50 (HCT-116)	SMILES
> 76.7 µM	> 76.7 µM	> 76.7 µM	> 76.7 µM	> 76.7 µM	COc1cc(OS(C)(=O)=O)c(-c2cn3c(c2-c2ccc(OC(C)C)c(OC)c2)-c2cc(OC)c(OC(C)C)cc2CC3)cc1OC
> 83.9 µM	> 83.9 µM	> 83.9 µM	> 83.9 µM	> 83.9 µM	COc1ccc(-c2c(-c3cc(OC)c(OC)cc3OS(C)(=O)=O)cn3c2-c2cc(OC)c(OC)cc2CC3)cc1OC
> 98.8 µM	> 98.8 µM	> 98.8 µM	> 98.8 µM	> 98.8 µM	COc1cc2c(cc1OC)-c1c(-c3cc(OC)c(OC)c(OC)c3)c(-c3ccc(Cl)cc3)cn1CC2
11.4 µM	10.9 µM	6.7 µM	2.7 µM	0.7 µM	COc1cc(-c2c(-c3ccc(O)c(O)c3)cn3c2-c2cc(OC)c(OC(C)C)cc2CC3)ccc1OC(C)C
> 117 µM	> 117 µM	> 117 µM	3.1 µM	34.5 µM	COc1ccc(-c2c(-c3ccc(O)cc3)cn3c2-c2cc(OC)c(OC)cc2CC3)cc1
> 89.3 µM	> 89.3 µM	> 89.3 µM	> 89.3 µM	> 89.3 µM	COc1cc2c(cc1OC)-c1c(-c3cc(OC)c(OC)c(OC)c3)c(-c3ccc(OC)c(OC(C)C)c3)cn1CC2
> 94.1 µM	> 94.1 µM	> 94.1 µM	4 µM	1.4 µM	COc1cc2c(cc1OC(C)C)CCn1cc(-c3ccc(O)c(O)c3)c(-c3cc(OC)c(OC)c(OC)c3)c1-2
3.34 µM					CC(=O)O[C@H]1C(=O)[C@@]2(C)[C@H]([C@H](OC(=O)c3ccccc3)[C@]3(O)C[C@H](OC(=O)[C@H](O)[C@@H](NC(=O)c4ccccc4)c4ccccc4)C(C)=C1C3(C)C)[C@]1(OC(C)=O)CO[C@@H]1C[C@@H]2O [PACLITAXEL]
> 109 µM	> 109 µM	> 109 µM	> 109 µM	> 109 µM	COc1ccc(-c2c(-c3cc(F)ccc3OC)cn3c2-c2cc(OC)c(OC)cc2CC3)cc1

Continued, compound first:

SMILES	IC50 (SGC-7901)	IC50 (SMMC-7721)	IC50 (A549)	IC50 (K562)	IC50 (HCT-116)
COc1cc2c(cc1OC)-c1c(-c3cc(OC)c(OC)c(OC)c3)c(-c3ccc(O)cc3)cn1CC2	22.7 µM	15 µM	23.3 µM	5.3 µM	13.8 µM
COc1ccc(-c2c(-c3ccc(O)c(O)c3)cn3c2-c2cc(OC)c(OC)cc2CC3)cc1OC	> 106 µM	> 106 µM	> 106 µM	> 106 µM	> 106 µM
COc1ccc(-c2c(-c3ccc(OC)c(O)c3)cn3c2-c2cc(OC)c(OC)cc2CC3)cc1	> 109 µM	> 109 µM	> 109 µM	> 109 µM	> 109 µM
COc1cc(-c2c(-c3cc(OC)c(OC(C)C)cc3OS(C)(=O)=O)cn3c2-c2cc(OC)c(OC(C)C)cc2CC3)ccc1OC(C)C	> 73.5 µM	> 73.5 µM	> 73.5 µM	59.8 µM	21 µM
COc1ccc(-c2cn3c(c2-c2cc(OC)c(OC)c(OC)c2)-c2cc(OC)c(OC)cc2CC3)cc1O	> 96.4 µM	> 96.4 µM	> 96.4 µM	22 µM	3.2 µM
COc1ccc(-c2cn3c(c2-c2cc(OC)c(OC)c(OC)c2)-c2cc(OC)c(OC(C)C)cc2CC3)cc1OC(C)C	> 85.1 µM	> 85.1 µM	> 85.1 µM	83.3 µM	> 85.1 µM
COc1cc(-c2c(-c3cc(F)ccc3OC)cn3c2-c2cc(OC)c(OC(C)C)cc2CC3)ccc1OC(C)C	> 91.6 µM	> 91.6 µM	> 91.6 µM	> 91.6 µM	> 91.6 µM
COc1cc2c(cc1OC)-c1c(-c3cc(OC)c(OC)c(OC)c3)c(-c3ccc(Br)cc3)cn1CC2	1.2 µM	17.5 µM	> 90.8 µM	8.8 µM	> 90.8 µM
COc1cc2c(cc1OC(C)C)CCn1cc(-c3ccc(Br)cc3)c(-c3cc(OC)c(OC)c(OC)c3)c1-2	15.4 µM	> 86.4 µM	> 86.4 µM	> 86.4 µM	> 86.4 µM
COc1cc2c(cc1OC)-c1c(-c3cc(OC)c(OC)c(OC)c3)c(-c3cc(F)ccc3OC)cn1CC2	> 96.2 µM	> 96.2 µM	> 96.2 µM	37.1 µM	> 96.2 µM
COc1ccc(-c2cn3c(c2-c2cc(OC)c(OC)c(OC)c2)-c2cc(OC)c(OC(C)C)cc2CC3)cc1O	> 91.5 µM	> 91.5 µM	> 91.5 µM	19.6 µM	> 91.5 µM
COc1cc2c(cc1OC(C)C)CCn1cc(-c3ccc(O)cc3)c(-c3cc(OC)c(OC)c(OC)c3)c1-2	> 96.8 µM	46.7 µM	> 96.8 µM	> 96.8 µM	> 96.8 µM
COc1cc2c(cc1OC(C)C)CCn1cc(-c3ccc(Cl)cc3)c(-c3cc(OC)c(OC)c(OC)c3)c1-2	> 93.6 µM	> 93.6 µM	> 93.6 µM	> 93.6 µM	> 93.6 µM
COc1ccc(-c2c(-c3cc(F)ccc3OC(C)C)cn3c2-c2cc(OC)c(OC)cc2CC3)cc1	> 103 µM	> 103 µM	> 103 µM	> 103 µM	> 103 µM
COc1cc2c(cc1OC)-c1c(-c3cc(OC)c(OC)c(OC)c3)c(-c3ccc(O)c(O)c3)cn1CC2	> 99.4 µM	43.9 µM	99.4 µM	14.1 µM	5.8 µM
